# Laboratory results: ChEMBL document CHEMBL4831519, “Discovery of the first-in-class dual PPARδ/γ partial agonist for the treatment of metabolic syndrome” (Eur J Med Chem, 2021)
# Activity calls are given as the source filed them. The rule behind the calls is not given here.
# What was measured:
# [1] = molecular target: T1, Peroxisome proliferator-activated receptor alpha (Homo sapiens, UniProt Q07869); test: Agonist activity at human PPARalpha transfected in human HepG2 cells incubated for 18 hrs by Renilla/Firefly dual-luciferase reporter assay; type: cell-based
# T1 sequence (Q07869 whole entry): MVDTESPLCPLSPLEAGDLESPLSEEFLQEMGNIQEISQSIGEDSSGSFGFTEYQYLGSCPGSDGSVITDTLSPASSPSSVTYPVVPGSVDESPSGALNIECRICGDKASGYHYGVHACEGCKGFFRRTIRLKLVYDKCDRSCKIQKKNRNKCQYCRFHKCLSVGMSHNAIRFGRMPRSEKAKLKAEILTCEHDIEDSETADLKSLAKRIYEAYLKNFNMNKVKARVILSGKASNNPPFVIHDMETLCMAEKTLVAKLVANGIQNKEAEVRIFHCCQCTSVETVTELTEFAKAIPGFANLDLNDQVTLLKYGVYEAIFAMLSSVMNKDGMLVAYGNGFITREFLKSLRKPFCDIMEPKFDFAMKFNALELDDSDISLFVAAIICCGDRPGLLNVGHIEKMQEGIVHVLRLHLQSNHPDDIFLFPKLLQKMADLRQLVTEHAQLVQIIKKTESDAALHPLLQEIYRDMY
# [2] = AUC (0 to 24 hrs) in Sprague-Dawley rat at 3 mg/kg, po measured after 24 hrs by LC-MS/MS analysis; type: ADME, organism-based; parameters: route oral, time 24 hrs, dose 3 mg/kg; conditions: in vivo
# Summary of the method: (§1)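 Male SD rats (eight weeks old at purchase) dosed orally at 3 mg/kg. Plasma profile followed over 0–24 h to derive AUC0–24h, Cmax, CL and T1/2. Values are mean SD of four rats.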
# [3] = Toxicity in ob/ob mouse assessed as weight gain at 20 mg/kg, po administered once daily for 30 days and measured every 5 days; type: organism-based; conditions: in vivo, 720 h, time 30 day
# Summary of the method: (§2)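 Food and water intake measured daily and body weight every 5 days. n = 6, mean SD; Student's t-test vs vehicle, with one-way ANOVA/Tukey.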
# [4] = Clearance in Sprague-Dawley rat at 3 mg/kg, po measured for 24 hrs by LC-MS/MS analysis; type: ADME, organism-based; conditions: in vivo; summary of the method: as §1
# [5] = Half-life in Sprague-Dawley rat at 3 mg/kg, po measured for 24 hrs by LC-MS/MS analysis; type: ADME, organism-based; conditions: in vivo; summary of the method: as §1
# [6] = Cmax in Sprague-Dawley rat at 3 mg/kg, po measured for 24 hrs by LC-MS/MS analysis; type: ADME, organism-based; parameters: route oral, dose 3 mg/kg, time 24 hrs; conditions: in vivo; summary of the method: as §1
# [7] = species on record: Mus musculus; conditions: dose 10.0 mg/kg, time 30.0 day
# [8] = species on record: Mus musculus; conditions: dose 10.0 mg/kg, time 30.0 day; remark: listed apart in the source
# [9] = species on record: Mus musculus; conditions: dose 10.0 mg/kg, time 30.0 day; remark: listed apart in the source
# [10] = species on record: Mus musculus; conditions: dose 10.0 mg/kg, time 30.0 day; remark: listed apart in the source
# [11] = Toxicity in ob/ob mouse assessed as weight gain at 10 mg/kg, po administered once daily for 30 days and measured every 5 days; type: organism-based; conditions: in vivo, 720 h, time 30 day; summary of the method: as §2
# [12] = species on record: Mus musculus; conditions: dose 10.0 mg/kg, time 30.0 day; remark: listed apart in the source
# [13] = Induction of hepatic steatosis in ob/ob mouse at 10 mg/kg, po administered once daily for 30 days by hematoxylin-eosin staining based histopathological analysis; type: organism-based; conditions: in vivo, 720 h, time 30 day
# Summary of the method: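 Liver sections were stained with hematoxylin-eosin and viewed at 400× for steatosis and ballooning, with normal controls included.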
# [14] = species on record: Mus musculus; conditions: dose 10.0 mg/kg, time 30.0 day; remark: listed apart in the source
# [15] = molecular target: T2, Peroxisome proliferator-activated receptor delta (Homo sapiens, UniProt Q03181); test: Agonist activity at human PPARdelta transfected in human HEK293 cells incubated for 18 hrs by Renilla/Firefly dual-luciferase reporter assay; type: cell-based
# T2 sequence (Q03181 whole entry): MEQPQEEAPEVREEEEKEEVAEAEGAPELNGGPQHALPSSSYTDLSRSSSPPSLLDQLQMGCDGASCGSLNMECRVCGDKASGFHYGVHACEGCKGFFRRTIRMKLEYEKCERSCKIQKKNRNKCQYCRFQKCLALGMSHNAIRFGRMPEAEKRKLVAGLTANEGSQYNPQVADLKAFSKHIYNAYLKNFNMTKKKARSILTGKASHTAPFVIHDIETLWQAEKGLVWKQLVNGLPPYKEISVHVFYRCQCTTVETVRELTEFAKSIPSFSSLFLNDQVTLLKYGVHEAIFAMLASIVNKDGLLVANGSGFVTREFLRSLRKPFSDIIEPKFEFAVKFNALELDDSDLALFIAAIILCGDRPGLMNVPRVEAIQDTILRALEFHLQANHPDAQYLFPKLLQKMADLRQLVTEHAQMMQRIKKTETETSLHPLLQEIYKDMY
# [16] = molecular target: T3, Peroxisome proliferator-activated receptor gamma (Homo sapiens, UniProt P37231); test: Agonist activity at human PPARgamma transfected in human HEK293 cells incubated for 18 hrs by Renilla/Firefly dual-luciferase reporter assay; type: cell-based
# T3 sequence (P37231 whole entry): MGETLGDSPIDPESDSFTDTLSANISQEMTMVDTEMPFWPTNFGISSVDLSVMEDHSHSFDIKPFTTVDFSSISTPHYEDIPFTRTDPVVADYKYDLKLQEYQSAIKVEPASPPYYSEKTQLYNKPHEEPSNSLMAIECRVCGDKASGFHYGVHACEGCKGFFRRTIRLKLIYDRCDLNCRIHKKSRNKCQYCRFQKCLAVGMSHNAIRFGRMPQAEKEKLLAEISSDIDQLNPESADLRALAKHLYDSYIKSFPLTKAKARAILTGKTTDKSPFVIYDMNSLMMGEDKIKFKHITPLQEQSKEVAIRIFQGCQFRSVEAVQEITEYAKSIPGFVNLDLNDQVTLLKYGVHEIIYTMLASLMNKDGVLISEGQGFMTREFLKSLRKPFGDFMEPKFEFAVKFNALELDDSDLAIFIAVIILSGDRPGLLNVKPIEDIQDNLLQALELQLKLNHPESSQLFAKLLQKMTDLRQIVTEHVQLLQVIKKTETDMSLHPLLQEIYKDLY
smiles,measurement,setting,value
CCCOc1ccc2c(c1)O/C(=C\c1cc(C)c(OCC(=O)O)c(C)c1)C2=O,EC50,[1],> 10 µM
Cc1cc(/C=C2\Oc3cc(OCC4CC4)ccc3C2=O)cc(C)c1OC(C)(C)C(=O)O,AUC(0-t) at 24 h,[2],51100 ng·h/mL
same,Activity,[3],Non-Toxic
same,CL/F,[4],0.351 mL/min/kg
same,half-life,[5],3.85 h
same,Cmax,[6],8670 ng/mL
CCOc1ccc2c(c1)O/C(=C\c1cc(C)c(OCC(=O)O)c(C)c1)C2=O,EC50,[1],> 10 µM
CCCOc1ccc2c(c1)O/C(=C\c1cc(C)c(OC(C)(C)C(=O)O)c(C)c1)C2=O,EC50,[1],6.91 µM
CN(CCOc1ccc(CC2SC(=O)NC2=O)cc1)c1ccccn1 (stereo not given) [ROSIGLITAZONE],inhibition,[7],inactive
same,inhibition,[8],inactive
same,inhibition,[9],inactive
same,inhibition,[10],inactive
same,Activity,[11],Toxic
same,inhibition,[12],inactive
same,Activity,[13],Toxic
same,inhibition,[14],inactive
COc1ccc2c(c1)O/C(=C\c1cc(C)c(OCC(=O)O)c(C)c1)C2=O,EC50,[1],> 10 µM
same,EC50,[15],3.22 µM
Cc1cc(/C=C2\Oc3cc(OCCC(C)C)ccc3C2=O)cc(C)c1OC(C)(C)C(=O)O,EC50,[1],7.72 µM
COc1ccc2c(c1)O/C(=C\c1cc(C)c(OC(C)(C)C(=O)O)c(C)c1)C2=O,EC50,[1],3.68 µM
Cc1cc(/C=C2\Oc3cc(OCC4CC4)ccc3C2=O)cc(C)c1OCC(=O)O,EC50,[1],> 10 µM
CCOc1ccc2c(c1)O/C(=C\c1cc(C)c(OC(C)(C)C(=O)O)c(C)c1)C2=O,EC50,[1],4.64 µM
CSc1ccc(C(=O)/C=C/c2cc(C)c(OC(C)(C)C(=O)O)c(C)c2)cc1 [ELAFIBRANOR],EC50,[16],3.96 µM
same,EC50,[1],0.375 µM
Cc1cc(/C=C2\Oc3cc(OCC(C)C)ccc3C2=O)cc(C)c1OCC(=O)O,EC50,[1],> 10 µM
